# Screening results: PubChem BioAssay, several laboratories
# UBC13 polyUb: human UBC13 polyubiquitination inhibition; inhibition, % at 20 µM; AID 485273; hit rate 0.47% among 330,000; UBC13 polyubiquitin chain formation, TR-FRET; P61088; in the data active = inhibition above about 45%, passing the limit was not always enough
# Target sequence (P61088 whole entry, looked up): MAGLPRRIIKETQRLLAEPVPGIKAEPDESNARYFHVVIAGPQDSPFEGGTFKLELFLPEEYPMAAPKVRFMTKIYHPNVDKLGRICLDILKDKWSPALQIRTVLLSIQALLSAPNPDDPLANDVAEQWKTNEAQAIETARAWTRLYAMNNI
# procasp3 activ: procaspase-3 (human) activation. hit rate 0.11% among 330,000. AID 463141. activation, % at 8.5 µM. recombinant procaspase-3 D3A, Ac-DEVD-pNA absorbance 405 nm. P42574;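 active = activation above the mean of all tested compounds plus 3 SD, cut at about 21% in these data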;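 also: 0% = DMSO alone and 100% = DMSO wells spiked with extra 5 µM PC-3 D3A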
#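 Test system: Procaspase-3 D3A mutant; medium: Zinc-free HEPES/NaCl buffer with 0.01% Triton X-100 at pH 7.4; reagent: DEVD-pNA substrate; doses: one concentration, 8.5 µM nominal, 0.8% DMSO; times: 1 h preincubation plus 2 h reaction at 25 °C; signal: Epi-absorbance at 405 nm of released p-nitroaniline, 0 and 120 min; replicates: singlicate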
# IDE inh: inhibits human insulin-degrading enzyme in HEK cells. P14735. FAbetaB cleavage, fluorescence polarization. inhibition, % at 5.59 µM. hit rate 0.41% among 320,000. AID 434962;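 active = percent inhibition above the average of all tested compounds plus 3 SD, set per screening campaign, cut at about 16% in these data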;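 also: IDE supplied by intact live HEK cells; FP after avidin binding of uncleaved biotin substrate so inhibition keeps polarization high; 0% = DMSO wells and 100% = 60 µM reference IDE inhibitor Ii1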
# procasp7 counter: counter-screen: procaspase-7 (human) activation; P55210; AID 463210; hit rate 0.093% among 330,000; activation, % at 8.5 µM; recombinant procaspase-7, Ac-DEVD-pNA absorbance 405 nm; D23A/D198A/D206A triple mutant, cannot self-cleave; scale: DMSO 0, 5 µM enzyme 100;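 active = percent activation above the screen-wide mean plus 3 SD, cut at about 25% in these data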
#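 Assay system – Uncleavable procaspase-7 mutant enzyme · Quantity – 2 µM procaspase-7 mutant as dispensed · Times – 1 h preincubation, 2 h reaction · Dosing – single nominal 8.5 µM compound dose, 0.8% DMSO final · Buffer or medium – Zinc-free 50 mM HEPES buffer, pH 7.4, with NaCl and Triton X-100 · Detection – Epi-absorbance of released pNA at 405 nm, two timepoints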
# IDE cell activ: activators of human insulin-degrading enzyme in cells; HEK cells, FAbeta-B cleavage, fluorescence polarization; 0% vehicle, 100% cell-free pure enzyme wells; AID 493087; hit rate 0.073% among 340,000; activation, % at 5.96 µM;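 active = activation above the mean of all tested compounds plus 3 SD, set per screening campaign, cut at about 17% in these data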
# PHOSPHO1 inh: inhibitors of human PHOSPHO1 phosphatase | Q8TCT1 | recombinant PHOSPHO1, absorbance phosphatase assay | inhibition, % at 13.3 µM | hit rate 1.1% among 290,000 | AID 1565; in the data active = inhibition above about 60%
# Target sequence (Q8TCT1 whole entry, looked up): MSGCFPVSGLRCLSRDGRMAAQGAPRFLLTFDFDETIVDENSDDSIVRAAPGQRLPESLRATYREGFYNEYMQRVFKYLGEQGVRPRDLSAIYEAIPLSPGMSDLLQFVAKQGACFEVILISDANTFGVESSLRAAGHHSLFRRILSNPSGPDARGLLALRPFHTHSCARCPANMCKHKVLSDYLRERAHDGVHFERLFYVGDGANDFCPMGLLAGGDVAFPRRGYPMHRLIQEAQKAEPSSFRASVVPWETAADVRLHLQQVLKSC
# IDE cell inh cf: confirmation of human insulin-degrading enzyme inhibitors in cells | inhibition, % at 5.59 µM | shares compounds with IDE inh | HEK cells, FAbetaB cleavage, fluorescence polarization | AID 435028 | hit rate 51% among 1,200;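 active = mean inhibition across triplicate wells above the cutoff set by the earlier primary insulin-degrading enzyme screen, cut at about 16% in these data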;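 also: 0% = DMSO wells and 100% = 60 µM reference IDE inhibitor Ii1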
# HEK293 tox: kills HEK cells in IDE inhibitor counter-screen; shares compounds with IDE inh; HEK293 cytotoxicity, ATP luminescence; inhibition, % at 5.59 µM; hit rate 28% among 1,200; in the data active = inhibition above about 22%;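 also: 0% = vehicle wells and 100% = reference cytotoxic drug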
# Active calls of the source: *; . = no result given. An excerpt weighted towards active compounds, which were near 1.9% of everything screened.
SMILES,UBC13 polyUb,procasp3 activ,IDE inh,procasp7 counter,IDE cell activ,PHOSPHO1 inh,IDE cell inh cf,HEK293 tox
COc1ccc(/C=C/C(=O)c2c(O)cc(C)oc2=O)c(OC)c1,-9,-14,20*,-6,-9,6,2,19
N#C/C(=C/c1ccncc1)c1nc2ccccc2s1,-4,-9,44*,-7,-17,32,1,18
CCN(CC)c1ccc(/C=N/NC(=O)CNC(=O)C2COc3ccccc3O2)c(O)c1 (stereo unspecified),-11,-13,2,-14,3,9,.,.
Cc1cccc(C)c1N1CCN(c2cc(Cl)nc(N)n2)CC1,10,4,18*,3,-8,46,4,14
CCOC(=O)N1CCN(Cc2ccc(O)c3ncccc23)CC1,2,-26,-6,-38,.,-99,.,.
O=C(/C=C/c1ccc(F)cc1)N1CCCN(C(=O)/C=C/c2ccc(F)cc2)CC1,6,-4,24*,0,-12,-19,7,6
CC(C)c1ccc(/C=C2\SC(=O)N(CC(=O)NC3C=CS(=O)(=O)C3)C2=O)cc1 (stereo unspecified),-19,7,2,-4,4,40,.,.
CCOc1ccccc1N1CCN(Cc2cccc(OC)c2O)CC1,2,1,1,-3,2,9,.,.
COc1cc(/C=N\NC(=O)c2ccc(-c3ccccc3)cc2)cc(OC)c1O,2,7,19*,-9,-12,13,12,11
Cc1sc2nc(C)n(/N=C/c3ccccc3)c(=O)c2c1C,-3,5,16*,8,-11,-27,10,13
COc1cccc(CNC(=O)CSc2nc(=O)n(Cc3ccncc3)c3c2CCC3)c1,1,7,4,4,4,.,.,.
CCc1nnc(NC(=O)c2c(O)c3cccc4c3n(c2=O)CC4)s1,.,.,.,.,.,-12,.,.
CCc1nnc(/N=C/c2c(O)n(-c3ccc(Cl)cn3)c(=O)c3ccccc23)s1,13,-2,17*,-18,5,-11,7,10
CCN(c1ccccc1)S(=O)(=O)c1ccc(OC)c(NC(=O)c2ccc(=O)[nH]c2)c1,-11,13,1,10,7,.,.,.
CC(=O)c1ccc(NC(=O)CCOc2cc(C)ccc2C)cc1,8,15,-3,10,-2,35,.,.
Cc1ccc2nc(/C(C#N)=C/c3ccc(O)c(O)c3)[nH]c2c1,-119,-17,84*,-33,-62,.,111*,15
COc1ccc(/C=c2\s/c(=C/C(=O)c3ccc(C)cc3)[nH]c2=O)cc1OC,-57,-5,79*,-17,-98,-2,78*,7
CCc1cc(=O)oc2c(C)c(OC(C)C(=O)NCCCN3CCOCC3)ccc12 (stereo unspecified),3,6,0,0,-4,45,.,.
CCN1/C(=C/c2ccc3cc(C)ccc3[n+]2CC)Sc2cc(C)c(C)cc21,16,.,.,.,-227,1,.,.
COc1cc(/C=C2\SC(=S)N(NC(=O)c3ccncc3)C2=O)ccc1O,-86,7,81*,-11,-136,-48,165*,6
O=C(OC1CO[C@H]2O[C@@H]1[C@H](OC(=O)c1ccccc1)[C@H]2OC(=O)c1ccccc1)c1ccccc1 (stereo partly specified),-19,-8,0,4,.,.,.,.
COc1ccc(S(=O)(=O)N2CCC(C(=O)Nc3nccs3)CC2)cc1,-10,4,-2,-2,-6,20,.,.
COc1cc(/C=C2\C(=O)N(C)C(=S)N2C)ccc1O,-45,-2,19*,-10,-8,-3,31*,12
CCc1sc(C(=O)Nc2nc(-c3ccccn3)cs2)cc1C,-30,-1,19*,-2,-6,.,6,50*
Cc1ccc(N=Cc2sc(O)c3ccccc23)cc1,-28,-25,36*,-31,-24,26,57*,11
SMILES,UBC13 polyUb,procasp3 activ,IDE inh,procasp7 counter,IDE cell activ,PHOSPHO1 inh,IDE cell inh cf,HEK293 tox
Cc1c(C)c2ccc(OCC(=O)N3CCC[C@@H]3C(=O)O)c(C)c2oc1=O,-5,9,17*,9,5,24,2,15
Cc1ccc(-n2c(SCc3nc4ccccc4[nH]3)nnc2-c2ccncc2)cc1,-11,-13,3,8,2,-23,.,.
CCOC(=O)N1CCN(c2ccnc3cc(Cl)ccc23)CC1,5,-8,37*,0,-19,24,20*,12
COc1ccc(CN2CCC(Oc3cc(C(=O)NC4CC4)ccc3OC)CC2)c(O)c1,1,6,7,-4,6,37,.,.
C[C@H](CO)N1C[C@H](C)[C@@H](CN(C)S(=O)(=O)c2ccccc2)Oc2ccc(NC(=O)CCN3CCOCC3)cc2C1=O,12,-1,5,-6,0,.,.,.
Cc1sc2ncnc(SCC(=O)NC(=O)c3cccn3C)c2c1C,0,14,19*,0,-11,5,2,18
Cc1ccc(-c2nc(CS(=O)CC(=O)NC3CCCCC3)c(C)o2)cc1 (stereo unspecified),3,-1,0,-1,-1,44,.,.
Cc1ccc(C2=CC(c3ccc(N(C)C)cc3)n3nnnc3N2)cc1 (stereo unspecified),-6,-21,41*,-25,-64,17,42*,13
Cc1nc2nc(SCC(N)=O)[nH]c2cc1Br,-4,0,0,8,-3,19,.,.
COc1ccc(C(=O)c2sc3nc(-c4ccc(OC)cc4)ccc3c2N)cc1,-8,-18,-2,-45,-10,3,.,.
COc1ccc(NC(=O)c2ccc(-c3ccccc3)cc2)cc1S(=O)(=O)N1CCOCC1,9,4,22*,4,-25,23,19*,61*
COc1cccc(/C=N/Nc2ncnc3c2[nH]c2ccc(C)cc23)c1OC,-22,3,63*,0,-45,22,59*,14
O=C(CCNC(=O)N1CCn2c1nc1ccccc12)NCc1ccccc1,12,3,-4,5,5,53,.,.
N#C/C(=C/c1cccc(O)c1)C(=O)NCc1ccc(Cl)cc1,2,-2,3,2,-4,32,.,.
Cc1ccc(NC(=O)C(C)Sc2nnc(-c3cccnc3)n2-c2ccccc2)cc1 (stereo unspecified),11,2,23*,-10,-31,-1,9,12
CN1C(=O)c2cccc3c(N(C)C)ccc(c23)C1=O,-141,-6,46*,-9,-45,14,52*,11
O=C(/C=C/c1cccc(Cl)c1)NCCCN1CCOCC1,-8,-1,-2,-10,2,-18,.,.
